The source made the active and inactive calls. The calls are words filed in the database; no cut-off is given here.
Tests used:
Plasmodium berghei [1] = assay: Antimalarial activity against exo-erythrocytic form of Plasmodium berghei infected in human HepG2 cells after 48 hrs; type: functional, organism-based; conditions: HepG2, 48 h
In short: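 HepG2-A16-CD81EGFP cells seeded 20–26 h before infection and given compound 18 h before infection (0.5% final DMSO). Infected with 1×10^3 luciferase-expressing P. berghei sporozoites per well, spun 3 min at 330xg, 37°C, then incubated 48 h at 37°C in 5% CO2. Read by luminescence. IC50 by four-parameter variable-slope nonlinear regression.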

HepG2 = assay: Cytotoxicity against human HepG2 cells after 48 hrs; type: ADME, cell-based; conditions: HepG2, 48 h
[2] = Selectivity index, ratio of IC50 for human HepG2 cells to IC50 for asexual blood stage of Plasmodium falciparum 3D7
Plasmodium falciparum [3] = assay: Antimalarial activity against asexual blood stage of Plasmodium falciparum 3D7 infected in human serum assessed as [3H]hypoxanthine incorporation incubated for 48 hrs prior to 3H]hypoxanthine addition measured after 24 hrs by liquid scintillation counting analysis; type: functional, organism-based; conditions: 3D7, Serum
In short: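 Synchronous ring-stage parasites (0.25% parasitaemia, 2.5% haematocrit) in RPMI 1640 with 10% heat-inactivated human serum, exposed to serially diluted compound for 48 h at 37°C. [3H]-hypoxanthine (0.5 μCi/well) then added for a further 24 h and counted by liquid scintillation. Inhibition is relative to 0.5% DMSO controls. IC50 by log-linear interpolation, mean (±SD) of three independent experiments, each in triplicate wells.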

[4] = Selectivity index, ratio of IC50 for human HepG2 cells to IC50 for exo-erythrocytic form of Plasmodium berghei
Plasmodium falciparum [5] = assay: Antimalarial activity against late stage gametocyte stage of Plasmodium falciparum NF54 after 72 hrs; type: functional, organism-based; conditions: NF54, 72 h
In short: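 Stage IV gametocytes of NF54-pfs16-GFP, magnetically isolated day 8 post induction, 33,000 per well. Incubated 72 h with compound under 5% CO2/5% O2/80% N2, then overnight with Mitotracker Red CM-H2XRos (0.07 ug/ml). IC50 by sigmoidal variable-slope fit, mean ±SD, two experiments in duplicate.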

[6] = test system: Plasmodium falciparum 3D7; assay: Inhibition of HDAC in Plasmodium falciparum 3D7 trophozoites assessed as histone H3 hyperacetylation level at 500 nM after 3 hrs by Western blotting analysis relative to control
In short: (§1)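 Synchronous trophozoite-stage 3D7 parasites incubated 3 h with 500 nM compound or 0.05% DMSO vehicle. Vehicle samples taken at 0 and 3 h. Saponin lysis and PBS washing, then 15% SDS-PAGE and immunoblotting. Anti-RAP2 monoclonal used as loading control; infrared fluorescent secondary detection.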

[7] = Selectivity index, ratio of IC50 for human HepG2 cells to IC50 for late stage gametocyte stage of Plasmodium falciparum NF54; type: toxicity, cell-based; conditions: read-out: Ratio IC50
Plasmodium falciparum [8] = assay: Inhibition of Plasmodium falciparum recombinant histone deacetylase1 using HDAC substrate 3 as substrate at 1 uM by fluorescence assay
In short: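 Recombinant PfHDAC1 tested at 1 μM compound in a fluorometric HDAC assay kit with Fluorogenic HDAC substrate 3. Percent inhibition vs controls, mean (±SD) of two independent assays, each in duplicate.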

[9] = test system: Plasmodium falciparum 3D7; assay: Inhibition of HDAC in Plasmodium falciparum 3D7 trophozoites assessed as histone H4 hyperacetylation level at 500 nM after 3 hrs by Western blotting analysis relative to control; in short: as §1
Plasmodium falciparum [10] = assay: Inhibition of histone deacetylase in Plasmodium falciparum nuclear lysates at 1 uM by fluorescence assay
In short: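 Nuclear protein lysates prepared from trophozoite-stage P. falciparum with a nuclear extraction kit, tested at 1 μM compound in a fluorometric HDAC assay kit. Percent inhibition vs controls, mean (±SD) of two independent assays, each in duplicate.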

[11] = Cytotoxicity against erythrocytes (unknown origin); type: cell-based; conditions: Erythrocyte
[12] = Selectivity index, ratio of IC50 for mouse RAW cells to IC50 for Plasmodium falciparum; type: toxicity, cell-based; conditions: read-out: Ratio IC50
RAW = assay: Cytotoxicity against mouse RAW cells by MTT assay; type: cell-based
[13] = Selectivity index, ratio of IC50 for human mammalian cells to IC50 for Plasmodium falciparum; type: toxicity; conditions: mammalian cells (cell line not named), read-out: Ratio IC50
In short: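 Ratio of HepG2 IC50 to P. falciparum 3D7 IC50. HepG2 toxicity assay: uninfected HepG2-A16-CD81EGFP cells treated as in the liver-stage assay, with medium instead of sporozoites, for 48 h. ATP measured by luminescence vs DMSO-treated cells. IC50 by four-parameter regression.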

[14] = Cytotoxicity against human mammalian cells after 72 to 96 hrs by MTT assay; type: cell-based
Plasmodium falciparum [15] = assay: Antimalarial activity against Plasmodium falciparum infected in human erythrocytes after 72 hrs; type: functional, organism-based
Plasmodium berghei [16] = assay: microbe, parasite or virus in culture; type: functional, organism-based; conditions: HepG2

CCN(CC)CCCC(C)Nc1ccnc2cc(Cl)ccc12 (stereo not drawn) [CHLOROQUINE]
IC50 (Plasmodium berghei [1]): > 10000 nM | IC50 (HepG2): > 10000 nM

O=C(CCCCCONC(=O)c1ccc(F)cc1)NO
selectivity ratio [2]: 18 | IC50 (Plasmodium falciparum [3]): 580 nM | IC50 (Plasmodium berghei [1]): 2310 nM | IC50 (HepG2): 10300 nM | selectivity ratio [4]: 4 | IC50 (Plasmodium falciparum [5]): 2000 nM

Cc1cccc(C(=O)NOCCCCCC(=O)NO)c1
inhibition [6]: Active | selectivity ratio [7]: 11 | selectivity ratio [2]: 25 | IC50 (Plasmodium falciparum [3]): 190 nM | IC50 (Plasmodium berghei [1]): 660 nM | inhibition (Plasmodium falciparum [8]): 75.5% | IC50 (HepG2): 4690 nM | inhibition [9]: Active | selectivity ratio [4]: 7 | IC50 (Plasmodium falciparum [5]): 430 nM | inhibition (Plasmodium falciparum [10]): 73.9%

CCCCOc1ccc(C(=O)NOCCCCCC(=O)NO)cc1
inhibition [6]: Active | selectivity ratio [2]: > 294 | IC50 (Plasmodium falciparum [3]): 170 nM | IC50 (Plasmodium berghei [1]): 2140 nM | inhibition (Plasmodium falciparum [8]): 72.1% | IC50 (HepG2): > 50000 nM | inhibition [9]: Active | selectivity ratio [4]: > 23 | inhibition (Plasmodium falciparum [10]): 50.3%

Cc1ccc(C(=O)NOCCCCCC(=O)NO)cc1C
inhibition [6]: Active | selectivity ratio [7]: 13 | selectivity ratio [2]: 27 | IC50 (Plasmodium falciparum [3]): 120 nM | IC50 (Plasmodium berghei [1]): 310 nM | inhibition (Plasmodium falciparum [8]): 82.6% | IC50 (HepG2): 3240 nM | inhibition [9]: Active | selectivity ratio [4]: 10 | IC50 (Plasmodium falciparum [5]): 250 nM | inhibition (Plasmodium falciparum [10]): 93.3%

Cc1cc(C)cc(C(=O)NOCCCCCC(=O)NO)c1
inhibition [6]: Active | selectivity ratio [7]: 4 | selectivity ratio [2]: 13 | IC50 (Plasmodium falciparum [3]): 100 nM | IC50 (Plasmodium berghei [1]): 160 nM | inhibition (Plasmodium falciparum [8]): 73.8% | IC50 (HepG2): 1260 nM | inhibition [9]: Active | selectivity ratio [4]: 8 | IC50 (Plasmodium falciparum [5]): 330 nM | inhibition (Plasmodium falciparum [10]): 58.6%

Cc1ccccc1C(=O)NOCCCCCC(=O)NO
selectivity ratio [2]: 11 | IC50 (Plasmodium falciparum [3]): 1120 nM | IC50 (Plasmodium berghei [1]): 2540 nM | IC50 (HepG2): 12700 nM | selectivity ratio [4]: 5

CC(/C=C/C(=O)NO)=C\[C@@H](C)C(=O)c1ccc(N(C)C)cc1 [TRICHOSTATIN]
inhibition [6]: Active | IC50 [11]: 200 nM | inhibition (Plasmodium falciparum [8]): 93.3% | inhibition [9]: Active | inhibition (Plasmodium falciparum [10]): 78.1%

CCCOc1ccccc1C(=O)NOCCCCCC(=O)NO
selectivity ratio [2]: 34 | IC50 (Plasmodium falciparum [3]): 240 nM | IC50 (Plasmodium berghei [1]): 480 nM | IC50 (HepG2): 8120 nM | selectivity ratio [4]: 17

Cc1ccc(C(=O)NOCCCCCC(=O)NO)cc1
selectivity ratio [2]: 55 | IC50 (Plasmodium falciparum [3]): 220 nM | IC50 (Plasmodium berghei [1]): 1140 nM | IC50 (HepG2): 12100 nM | selectivity ratio [4]: 11

O=C(CCCCCONC(=O)c1ccccc1F)NO
selectivity ratio [2]: 12 | IC50 (Plasmodium falciparum [3]): 730 nM | IC50 (Plasmodium berghei [1]): 1250 nM | IC50 (HepG2): 9100 nM | selectivity ratio [4]: 7 | IC50 (Plasmodium falciparum [5]): > 120000 nM

CC(C)(C)c1ccc(C(=O)NOCCCCCC(=O)NO)cc1
inhibition [6]: Active | selectivity ratio [2]: 139 | IC50 (Plasmodium falciparum [3]): 90 nM | IC50 (Plasmodium berghei [1]): 1870 nM | inhibition (Plasmodium falciparum [8]): 68.6% | IC50 (HepG2): 12500 nM | inhibition [9]: Active | selectivity ratio [4]: 7 | IC50 (Plasmodium falciparum [5]): > 120000 nM | inhibition (Plasmodium falciparum [10]): 48.3%

CCOc1ccc(C(=O)NOCCCCCC(=O)NO)cc1
selectivity ratio [2]: 33 | IC50 (Plasmodium falciparum [3]): 230 nM | IC50 (Plasmodium berghei [1]): 1370 nM | IC50 (HepG2): 7680 nM | selectivity ratio [4]: 6

O=C(CCCCCONC(=O)c1ccc(C(F)(F)F)cc1)NO
selectivity ratio [2]: 50 | IC50 (Plasmodium falciparum [3]): 260 nM | IC50 (Plasmodium berghei [1]): 1900 nM | IC50 (HepG2): 13000 nM | selectivity ratio [4]: 7

CCCCc1ccc(C(=O)NOCCCCCC(=O)NO)cc1
selectivity ratio [2]: 41 | IC50 (Plasmodium falciparum [3]): 260 nM | IC50 (Plasmodium berghei [1]): 1790 nM | IC50 (HepG2): 10800 nM | selectivity ratio [4]: 6 | IC50 (Plasmodium falciparum [5]): 5300 nM

CCCCCOc1ccc(C(=O)NOCCCCCC(=O)NO)cc1
selectivity ratio [2]: > 238 | IC50 (Plasmodium falciparum [3]): 210 nM | IC50 (Plasmodium berghei [1]): 5140 nM | IC50 (HepG2): > 50000 nM | selectivity ratio [4]: > 10

O=C(/C=C/c1ccccc1)N[C@@H](CCCCCC(=O)NO)C(=O)Nc1cccc2cccnc12
IC50 [11]: 1240 nM

CCCOc1cccc(C(=O)NOCCCCCC(=O)NO)c1
selectivity ratio [2]: 29 | IC50 (Plasmodium falciparum [3]): 240 nM | IC50 (Plasmodium berghei [1]): 450 nM | IC50 (HepG2): 7040 nM | selectivity ratio [4]: 16

O=C(CCCCCONC(=O)c1ccc(-c2ccccc2)cc1)NO
inhibition [6]: Active | selectivity ratio [7]: 20 | selectivity ratio [2]: 64 | IC50 (Plasmodium falciparum [3]): 160 nM | IC50 (Plasmodium berghei [1]): 1830 nM | inhibition (Plasmodium falciparum [8]): 64.2% | IC50 (HepG2): 10200 nM | inhibition [9]: Active | selectivity ratio [4]: 6 | IC50 (Plasmodium falciparum [5]): 500 nM | inhibition (Plasmodium falciparum [10]): 89.3%

CCCCCCOc1ccc(C(=O)NOCCCCCC(=O)NO)cc1
selectivity ratio [2]: > 143 | IC50 (Plasmodium falciparum [3]): 350 nM | IC50 (Plasmodium berghei [1]): 7910 nM | IC50 (HepG2): > 50000 nM | selectivity ratio [4]: > 6

CC(C)c1ccc(C(=O)NOCCCCCC(=O)NO)cc1
inhibition [6]: Active | selectivity ratio [2]: 73 | IC50 (Plasmodium falciparum [3]): 120 nM | IC50 (Plasmodium berghei [1]): 1340 nM | inhibition (Plasmodium falciparum [8]): 67.2% | IC50 (HepG2): 8760 nM | inhibition [9]: Active | selectivity ratio [4]: 7 | inhibition (Plasmodium falciparum [10]): 72.9%

CCCOc1ccc(C(=O)NOCCCCCC(=O)NO)cc1
selectivity ratio [2]: 80 | IC50 (Plasmodium falciparum [3]): 210 nM | IC50 (Plasmodium berghei [1]): 5290 nM | IC50 (HepG2): 16900 nM | selectivity ratio [4]: 3

Nc1cccc(-c2csc(NC(=O)CCCCCCC(=O)NO)n2)c1
selectivity ratio [12]: 333 | IC50 (RAW): 600 nM

CCCCc1nc2cc(/C=C/C(=O)NO)ccc2n1CCN(CC)CC [PRACINOSTAT]
selectivity ratio [13]: > 4 | IC50 [14]: > 800 nM | IC50 (Plasmodium falciparum [15]): 80 nM | IC50 (Plasmodium berghei [16]): 150 nM

CC(C)Oc1ccc(C(=O)NOCCCCCC(=O)NO)cc1
inhibition [6]: Active | selectivity ratio [2]: 65 | IC50 (Plasmodium falciparum [3]): 150 nM | IC50 (Plasmodium berghei [1]): 1360 nM | inhibition (Plasmodium falciparum [8]): 62.4% | IC50 (HepG2): 9760 nM | inhibition [9]: Active | selectivity ratio [4]: 7 | inhibition (Plasmodium falciparum [10]): 9.3%

COc1ccc2nc3cc(Cl)ccc3c(Nc3cc(CN4CCCC4)c(O)c(CN4CCCC4)c3)c2n1 [PYRONARIDINE]
IC50 (Plasmodium falciparum [5]): 2700 nM

O=C1C(O)=C([C@H]2CC[C@H](c3ccc(Cl)cc3)CC2)C(=O)c2ccccc21 [ATOVAQUONE]
IC50 (Plasmodium berghei [1]): 0.16 nM | selectivity ratio [4]: > 64100

O=C(CCCCCCC(=O)Nc1ccccc1)NO [VORINOSTAT]
IC50 [11]: > 2200 nM

O=C(CCCCCONC(=O)c1ccco1)NO
selectivity ratio [2]: 13 | IC50 (Plasmodium falciparum [3]): 620 nM | IC50 (Plasmodium berghei [1]): 1130 nM | IC50 (HepG2): 8030 nM | selectivity ratio [4]: 7 | IC50 (Plasmodium falciparum [5]): 1000 nM
